# Reference: ChEMBL document CHEMBL1770147, “Synthesis and antifungal activity of functionalized 2,3-spirostane isomers” (2011)
# Columns and labels:
# Format in all cases: functional
# Nakaseomyces glabratus [1] = test: Antifungal activity against Candida glabrata ATCC 48435 assessed as reduction in growth after 48 hrs by broth microdilution method relative to control
# How it was run: (§1)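 Growth was read as absorbance at 530 nm after incubation at 35 °C for 48 h. Percent reduction was calculated relative to control wells containing no antifungal, alongside a visual comparison of turbidity with those wells.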
# Aspergillus fumigatus [2] = test: Antifungal activity against Aspergillus fumigatus ATCC 16424 reduction in growth after 48 hrs by broth microdilution method relative to control; how it was run: as §1
# Cryptococcus neoformans [3] = test: Antifungal activity against Cryptococcus neoformans ATCC 36556 assessed as reduction in growth after 48 hrs by broth microdilution method relative to control; how it was run: as §1
# Candida albicans [4] = test: Antifungal activity against Candida albicans ATCC 10231 assessed as reduction in growth after 48 hrs by broth microdilution method relative to control; how it was run: as §1
# Aspergillus fumigatus [5] = test: Antifungal activity against Aspergillus fumigatus ATCC 16424 after 48 hrs by broth microdilution method; conditions: ATCC 16424, 48 h
# How it was run: (§2)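 Plates were incubated at 35 °C for 48 h. MIC was reported only where both criteria held: turbidity clearly lower than in control wells without antifungal on visual comparison, and growth reduced by more than 50% relative to those controls, measured as absorbance at 530 nm.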
# Candida albicans [6] = test: Antifungal activity against Candida albicans ATCC 10231 after 48 hrs by broth microdilution method; conditions: ATCC 10231, 48 h; how it was run: as §2
# Nakaseomyces glabratus [7] = test: Antifungal activity against Candida glabrata ATCC 48435 after 48 hrs by broth microdilution method; conditions: ATCC 48435, 48 h; how it was run: as §2
# Cryptococcus neoformans [8] = test: Antifungal activity against Cryptococcus neoformans ATCC 36556 after 48 hrs by broth microdilution method; conditions: ATCC 36556, 48 h; how it was run: as §2
SMILES,inhibition (INH) (Nakaseomyces glabratus [1]) [%],inhibition (INH) (Aspergillus fumigatus [2]) [%],inhibition (INH) (Cryptococcus neoformans [3]) [%],inhibition (INH) (Candida albicans [4]) [%],MIC50 (Aspergillus fumigatus [5]) [µg/mL],MIC50 (Candida albicans [6]) [µg/mL],MIC50 (Nakaseomyces glabratus [7]) [µg/mL],MIC50 (Cryptococcus neoformans [8]) [µg/mL]
C[C@@H]1CC[C@@]2(OC1)O[C@H]1C[C@H]3[C@@H]4CC[C@H]5CC(=O)CC[C@]5(C)[C@H]4CC[C@]3(C)[C@H]1[C@@H]2C,<25,<25,<25,<25,–,–,–,–
CC(=O)O[C@@H]1C[C@@]2(C)[C@@H](CC[C@@H]3[C@@H]2CC[C@]2(C)[C@@H]4[C@H](C[C@@H]32)O[C@]2(CC[C@@H](C)CO2)[C@H]4C)CC1=O,<25,–,<25,–,> 128,32,–,–
CC(=O)O[C@@H]1C[C@@]2(C)[C@@H](CC[C@@H]3[C@@H]2CC[C@]2(C)[C@@H]4[C@H](C[C@@H]32)O[C@]2(CC[C@@H](C)CO2)[C@H]4C)C[C@H]1O,–,–,–,–,> 128,16,6.25,62.5
C[C@@H]1CC[C@@]2(OC1)O[C@H]1C[C@H]3[C@@H]4CC[C@H]5C[C@@H](O)[C@H](O)C[C@]5(C)[C@H]4CC[C@]3(C)[C@H]1[C@@H]2C,<25,<25,<25,<25,–,–,–,–
CC(=O)O[C@H]1C[C@@]2(C)[C@@H](CC[C@@H]3[C@@H]2CC[C@]2(C)[C@@H]4[C@H](C[C@@H]32)O[C@]2(CC[C@@H](C)CO2)[C@H]4C)C[C@@H]1O,<25,<25,<25,<25,–,–,–,–
CC(=O)O[C@H]1C[C@@H]2CC[C@@H]3[C@H](CC[C@]4(C)[C@@H]5[C@H](C[C@@H]34)O[C@]3(CC[C@@H](C)CO3)[C@H]5C)[C@@]2(C)C[C@@H]1O,<25,<25,<25,<25,–,–,–,–
CC(=O)O[C@H]1C[C@@]2(C)[C@@H](CC[C@@H]3[C@@H]2CC[C@]2(C)[C@@H]4[C@H](C[C@@H]32)O[C@]2(CC[C@@H](C)CO2)[C@H]4C)C[C@H]1O,<25,<25,<25,<25,–,–,–,–
CC(=O)O[C@@H]1C[C@@H]2CC[C@@H]3[C@H](CC[C@]4(C)[C@@H]5[C@H](C[C@@H]34)O[C@]3(CC[C@@H](C)CO3)[C@H]5C)[C@@]2(C)C[C@@H]1O,<25,<25,<25,<25,–,–,–,–
C[C@@H]1CC[C@@]2(OC1)O[C@H]1C[C@H]3[C@@H]4CC[C@H]5C[C@@H](O)CC[C@]5(C)[C@H]4CC[C@]3(C)[C@H]1[C@@H]2C [TIGOGENIN],–,–,<25,<25,16,–,> 62.5,–
